Measurements reported in ChEMBL document CHEMBL3875213, “Quinolines: Microwave-assisted synthesis and their antifungal, anticancer and radical scavenger properties” (Bioorg Med Chem, 2017).
Values after ≈ are worked out from the molar mass of the structure shown. Active and inactive are the calls of the source. The calls are words filed in the database; no cut-off is given here.

Tests used:
[1] = Antifungal activity against Cryptococcus neoformans ATCC 32264 incubated for 48 hrs under dark condition by broth microdilution assay; type: functional
Summary of the method: (§1)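 Broth microdilution per CLSI M27-A3 in RPMI-1640. Inocula adjusted to 1-5 x 10^3 CFU/mL. Stocks in DMSO (≤1%), final 3.9-250.0 µg/mL. Incubated 48 h at 30 °C in a moist, dark chamber, read at OD 405. % inhibition computed from growth and sterility control wells, run in triplicate. MIC80/MIC50 taken from four-parameter logistic concentration-response curves; amphotericin B as positive control.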

[2] = test system: NCI-H226; assay: Selectivity index, ratio of IC50 for human CCD-19Lu cells to IC50 for human NCI-H226 cells; type: functional
Summary of the method: (§2)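 Selectivity index equals IC50 in non-tumour CCD 19-Lu lung fibroblasts divided by IC50 in the tumour line. Both IC50s come from the 24 h MTT assay (read at 540 nm) over 1.0-1,000 µg/mL.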

[3] = test system: Candida albicans; assay: Growth inhibition of Candida albicans ATCC 10231 at 62.5 ug/ml incubated for 48 hrs under dark condition by broth microdilution assay relative to amphotericin B; type: functional; settings: ATCC 10231, 48 h, read-out: GI
Summary of the method: (§3)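 Yeast broth microdilution (CLSI M27-A3), RPMI-1640, inoculum 1-5 x 10^3 CFU/mL, DMSO ≤1%, 48 h at 30 °C in a moist, dark chamber. […]. Triplicate; amphotericin B as positive control.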

[4] = Antioxidant activity assessed as fluorescent light-induced superoxide anion scavenging activity at 160 uM incubated for 10 mins by nitroblue tetrazolium dye based assay; type: functional
Summary of the method: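 Superoxide generated photochemically in 50 mM phosphate buffer pH 7.8 with 13 mM L-methionine, 75 µM nitroblue tetrazolium, 100 µM EDTA and 2 µM riboflavin. Compound at 160 µM. 10 min at 25 °C under fluorescent light; dark controls. Read at 575 nm. Resveratrol as positive control; three independent experiments in triplicate.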

[5] = test system: Candida albicans; assay: Antifungal activity against Candida albicans ATCC 10231 incubated for 48 hrs under dark condition by broth microdilution assay; type: functional; settings: ATCC 10231, 48 h; summary of the method: as §1
[6] = test system: Candida albicans; assay: Growth inhibition of Candida albicans ATCC 10231 at 15.62 ug/ml incubated for 48 hrs under dark condition by broth microdilution assay relative to amphotericin B; type: functional; settings: ATCC 10231, 48 h, read-out: GI; summary of the method: as §3
[7] = test system: Candida albicans; assay: Growth inhibition of Candida albicans ATCC 10231 at 31.25 ug/ml incubated for 48 hrs under dark condition by broth microdilution assay relative to amphotericin B; type: functional; settings: ATCC 10231, 48 h, read-out: GI; summary of the method: as §3
[8] = Antioxidant activity assessed as DPPH radical scavenging activity incubated for 30 mins under dark condition; type: functional
Summary of the method: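 DPPH (100 µM) in ethanolic medium, stirred 30 min in the dark, absorbance at 517 nm. Compound varied from 0 to 160 µg/mL to find the concentration scavenging 50% of radicals. Three independent experiments, each in triplicate.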

[9] = Antioxidant activity assessed as fluorescent light-induced superoxide anion scavenging activity incubated for 10 mins by nitroblue tetrazolium dye based assay; type: functional
Summary of the method: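 Riboflavin/light superoxide system: 50 mM phosphate pH 7.8, 13 mM L-methionine, 75 µM NBT, 100 µM EDTA, 2 µM riboflavin, compound 0-200 µg/mL. Fluorescent light for 10 min at 25 °C, dark controls, scavenging measured at 575 nm. Resveratrol as reference.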

[10] = test system: Candida albicans; assay: Growth inhibition of Candida albicans ATCC 10231 at 7.81 ug/ml incubated for 48 hrs under dark condition by broth microdilution assay relative to amphotericin B; type: functional; settings: ATCC 10231, 48 h, read-out: GI; summary of the method: as §3
[11] = Antioxidant activity assessed as DPPH radical scavenging activity at 160 uM incubated for 30 mins under dark condition; type: functional
Summary of the method: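 Compound at 160 µM incubated with 100 µM DPPH in ethanolic medium, stirred in the dark for 30 min, read at 517 nm. Resveratrol as positive control. Three independent experiments, each in triplicate.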

[12] = test system: Candida albicans; assay: Growth inhibition of Candida albicans ATCC 10231 at 125 ug/ml incubated for 48 hrs under dark condition by broth microdilution assay relative to amphotericin B; type: functional; settings: ATCC 10231, 48 h, read-out: GI; summary of the method: as §3
[13] = test system: Candida albicans; assay: Growth inhibition of Candida albicans ATCC 10231 at 250 ug/ml incubated for 48 hrs under dark condition by broth microdilution assay relative to amphotericin B; type: functional; settings: ATCC 10231, 48 h, read-out: GI; summary of the method: as §3
[14] = Antiproliferative activity against human NCI-H226 cells harboring TP53 mutant after 24 hrs by MTT assay; type: functional, cell-based; settings: NCI-H226, 24 h
Summary of the method: (§4)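 Cells grown in medium with 10% foetal bovine serum and 1% L-glutamine at 37 °C, 5% CO2, seeded at 1 x 10^5 cells/well. Exposed to compound at 1.0-1,000 µg/mL for 24 h. MTT added, absorbance read at 540 nm 3 h later. IC50 obtained by non-linear regression of viability data.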

[15] = Antiproliferative activity against human CCD-19Lu cells after 24 hrs by MTT assay; type: cell-based; summary of the method: as §4
[16] = test system: Candida albicans; assay: Growth inhibition of Candida albicans ATCC 10231 at 3.9 ug/ml incubated for 48 hrs under dark condition by broth microdilution assay relative to amphotericin B; type: functional; settings: ATCC 10231, 48 h, read-out: GI; summary of the method: as §3
[17] = Antiproliferative activity against human TOV21G harboring wild type TP53 cells after 24 hrs by MTT assay; type: functional, cell-based; summary of the method: as §4
[18] = Antiproliferative activity against human Hep2C cells after 24 hrs by MTT assay; type: functional, cell-based; summary of the method: as §4
[19] = Selectivity index, ratio of IC50 for human CCD-19Lu cells to IC50 for human TOV21G cells; type: functional; summary of the method: as §2
[20] = Selectivity index, ratio of IC50 for human CCD-19Lu cells to IC50 for human Hep2C cells; type: functional; summary of the method: as §2

SMILES | MIC50 [1] | MIC80 [1] | Ratio IC50 [2] | inhibition of growth at 62.5 µg/mL [3] | Activity [4] | MIC50 [5] | MIC80 [5] | inhibition of growth at 15.62 µg/mL [6] | inhibition of growth at 31.25 µg/mL [7] | SC50 [8] | SC50 [9] | inhibition of growth at 7.81 µg/mL [10] | Activity [11] | inhibition of growth at 125 µg/mL [12] | inhibition of growth at 250 µg/mL [13] | IC50 [14] | IC50 [15] | inhibition of growth at 3.9 µg/mL [16] | IC50 [18] | Ratio IC50 [20] | other results
Brc1ccc2nc(C3CCCCC3)cc(-c3ccccc3)c2c1 | 250 µg/mL (≈ 682 µM) | > 250 µg/mL | 5 | 3.29% | Active | 250 µg/mL (≈ 682 µM) | > 250 µg/mL | 0% | 1.49% | 118 µM | > 250 µM | 0% | 45 to 55% | 11.3% | 37.2% | 91 µM | 490 µM | 0% |  |  | 
Fc1ccc(-c2cc(-c3ccccc3)c3cc(Br)ccc3n2)cc1 | 15.6 µg/mL (≈ 41.2 µM) | > 250 µg/mL |  | 4.13% | Active | > 250 µg/mL | > 250 µg/mL | 4.24% | 4.35% |  |  | 1.37% |  | 6.09% | 17.2% |  |  | 0.19% | 5 µM |  | IC50 [17]: 570 µM
Brc1ccc2nc(-c3ccco3)cc(-c3ccccc3)c2c1 | 62.5 µg/mL (≈ 178 µM) | 250 µg/mL (≈ 714 µM) | 21 | 21.5% |  | 62.5 µg/mL (≈ 178 µM) | 125 µg/mL (≈ 357 µM) | 8.68% | 13.1% | 82.7 µM | > 250 µM | 4.37% | 45 to 55% | 43.2% | 83.3% | 30 µM | 631 µM | 1.75% | 102 µM | 6 | Ratio IC50 [19]: 0; Activity [1]: Dose-dependent effect; IC50 [17]: 877 µM
COc1cc(-c2cc(-c3ccccc3)c3cc(Br)ccc3n2)cc(OC)c1OC | 62.5 µg/mL (≈ 139 µM) | 250 µg/mL (≈ 555 µM) | 1 | 20.8% |  | 125 µg/mL (≈ 278 µM) | 250 µg/mL (≈ 555 µM) | 7.32% | 12.9% | 428 µM | > 250 µM | 2.99% |  | 52.9% | 82.7% | 61 µM | 104 µM | 0% |  |  | Ratio IC50 [19]: 0; IC50 [17]: 493 µM
c1ccc(-c2cc(-c3ccccc3)c3c4c(ccc3n2)OCO4)cc1 | 31.2 µg/mL (≈ 95.9 µM) | 250 µg/mL (≈ 768 µM) | 8 | 8.77% | Active | > 250 µg/mL | > 250 µg/mL | 3.62% | 5.74% |  |  | 0% |  | 13.5% | 24.2% | 40 µM | 354 µM | 0% | 951 µM | 0 | 
Clc1ccc(-c2cc(-c3ccccc3)c3cc(Br)ccc3n2)cc1 | 250 µg/mL (≈ 633 µM) | > 250 µg/mL | 356 | 9.38% |  | 250 µg/mL (≈ 633 µM) | > 250 µg/mL | 6.88% | 6.78% | 180 µM | > 250 µM | 0% | 45 to 55% | 24.7% | 50.5% | 1.58 µM | 528 µM | 0% | 269 µM | 1 | 
Oc1ccc(-c2cc(-c3ccccc3)c3cc(Br)ccc3n2)cc1 | 62.5 µg/mL (≈ 166 µM) | 250 µg/mL (≈ 664 µM) | 13 | 9.63% | Active | 62.5 µg/mL (≈ 166 µM) | 125 µg/mL (≈ 332 µM) | 4.5% | 6.17% |  |  | 3.56% |  | 21.2% | 45.8% | 8 µM | 104 µM | 2.41% | 105 µM | 0 | 
N#Cc1ccc(-c2cc(-c3ccccc3)c3cc(Br)ccc3n2)cc1 | > 250 µg/mL | > 250 µg/mL |  | 2.54% | Active | > 250 µg/mL | > 250 µg/mL | 0% | 2.44% |  |  | 0% |  | 4.86% | 5.75% |  |  | 0% | 98.8 µM |  | 
